Experiments:
D(1A) dopamine receptor = D(1A) dopamine receptor (Homo sapiens, UniProt P21728); assay: Displacement of [3H]SCh23390 from dopamine D1 receptor expressed in mouse LTK cells by scintillation counting; assay type: cell-based
D(2) dopamine receptor = D(2) dopamine receptor (Homo sapiens, UniProt P14416); assay: Displacement of [3H]methylspiperon from dopamine D2 receptor expressed in mouse LTK cells by scintillation counting; assay type: cell-based
D(1B) dopamine receptor = D(1B) dopamine receptor (Homo sapiens, UniProt P21918); assay: Displacement of radioligand from dopamine D5 receptor expressed in mouse LTK cells by scintillation counting; assay type: cell-based
Sequence of D(1B) dopamine receptor (P21918 whole entry): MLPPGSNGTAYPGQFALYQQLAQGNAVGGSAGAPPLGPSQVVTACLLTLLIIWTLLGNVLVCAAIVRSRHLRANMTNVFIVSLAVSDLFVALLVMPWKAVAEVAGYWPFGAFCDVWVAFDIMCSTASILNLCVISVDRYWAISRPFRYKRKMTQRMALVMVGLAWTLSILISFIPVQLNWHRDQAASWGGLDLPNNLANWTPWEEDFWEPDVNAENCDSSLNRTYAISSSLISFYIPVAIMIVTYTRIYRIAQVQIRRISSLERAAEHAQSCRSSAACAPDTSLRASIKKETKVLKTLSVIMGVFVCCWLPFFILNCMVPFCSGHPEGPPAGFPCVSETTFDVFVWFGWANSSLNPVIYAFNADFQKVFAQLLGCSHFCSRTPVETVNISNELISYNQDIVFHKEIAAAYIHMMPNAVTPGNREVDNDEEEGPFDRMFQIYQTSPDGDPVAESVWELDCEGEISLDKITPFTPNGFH
In short: (§1)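 Ki came from equilibrium radioligand binding. Bound and free radioligand were separated by rapid filtration, and bound counts were measured by liquid scintillation. Standard error was 10%, and assay-to-assay variability was under twofold.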

D(4) dopamine receptor = biological target: T1, D(4) dopamine receptor (Homo sapiens, UniProt P21917); assay: Displacement of radioligand from dopamine D4 receptor expressed in mouse LTK cells by scintillation counting; assay type: cell-based; in short: as §1
T1 sequence (P21917 whole entry): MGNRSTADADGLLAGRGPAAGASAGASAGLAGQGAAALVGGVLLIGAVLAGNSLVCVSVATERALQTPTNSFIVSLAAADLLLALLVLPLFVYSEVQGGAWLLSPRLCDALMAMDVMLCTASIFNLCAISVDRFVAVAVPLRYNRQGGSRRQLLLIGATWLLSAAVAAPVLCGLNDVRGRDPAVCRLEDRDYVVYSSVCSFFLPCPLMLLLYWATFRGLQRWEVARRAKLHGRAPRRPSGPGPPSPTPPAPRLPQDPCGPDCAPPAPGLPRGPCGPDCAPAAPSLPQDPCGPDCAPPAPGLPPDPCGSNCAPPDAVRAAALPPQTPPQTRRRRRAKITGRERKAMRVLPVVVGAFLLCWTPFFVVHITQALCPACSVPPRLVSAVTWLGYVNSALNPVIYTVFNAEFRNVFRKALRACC

Rattus norvegicus = assay: AUC (0 to 6 hrs) in Sprague-Dawley rat at 10 mg/kg, po; assay type: ADME, organism-based, Plasma; set-up: time < 6 hr, dose 10 mg/kg, route oral; details: in vivo
In short: (§2)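 Two male Sprague–Dawley rats received 10 mg/kg orally under a cassette-accelerated rapid rat protocol. Blood was sampled at several time points, and values came from pooled samples. […] Individual plasma levels were generally within ±25% of the average.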

[1] = Cmax in Sprague-Dawley rat at 10 mg/kg, po; assay type: ADME, organism-based; set-up: dose 10 mg/kg, route oral; details: in vivo; in short: as §2
[2] = Tmax in Sprague-Dawley rat at 10 mg/kg, po; assay type: ADME, organism-based; set-up: dose 10 mg/kg, route oral; details: in vivo; in short: as §2

Sequence of D(2) dopamine receptor (P14416 whole entry): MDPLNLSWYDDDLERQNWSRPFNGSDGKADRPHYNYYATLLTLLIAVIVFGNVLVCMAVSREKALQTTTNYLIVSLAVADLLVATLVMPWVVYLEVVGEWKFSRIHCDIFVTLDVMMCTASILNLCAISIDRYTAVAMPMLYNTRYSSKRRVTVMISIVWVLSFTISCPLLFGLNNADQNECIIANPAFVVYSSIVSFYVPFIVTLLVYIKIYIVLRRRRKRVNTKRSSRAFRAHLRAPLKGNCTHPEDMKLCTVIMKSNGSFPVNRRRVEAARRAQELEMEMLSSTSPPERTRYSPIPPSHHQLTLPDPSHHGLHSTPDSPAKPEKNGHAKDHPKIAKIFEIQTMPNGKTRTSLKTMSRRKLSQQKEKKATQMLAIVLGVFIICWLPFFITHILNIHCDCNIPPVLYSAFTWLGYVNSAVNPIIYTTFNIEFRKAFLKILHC
Sequence of D(1A) dopamine receptor (P21728 whole entry): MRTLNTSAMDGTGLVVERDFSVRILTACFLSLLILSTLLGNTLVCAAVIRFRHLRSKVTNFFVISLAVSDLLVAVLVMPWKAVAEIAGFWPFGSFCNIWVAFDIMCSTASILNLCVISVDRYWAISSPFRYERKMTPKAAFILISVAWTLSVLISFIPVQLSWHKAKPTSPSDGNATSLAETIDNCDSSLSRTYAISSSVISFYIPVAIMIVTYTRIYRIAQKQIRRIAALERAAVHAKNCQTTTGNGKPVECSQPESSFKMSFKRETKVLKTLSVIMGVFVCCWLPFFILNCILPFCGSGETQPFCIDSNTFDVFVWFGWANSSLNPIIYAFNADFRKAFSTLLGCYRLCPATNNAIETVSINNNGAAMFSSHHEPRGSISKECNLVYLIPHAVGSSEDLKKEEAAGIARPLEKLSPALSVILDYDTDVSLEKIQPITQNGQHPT

| SMILES | Ki (D(1A) dopamine receptor) | Ki (D(2) dopamine receptor) | Ki (D(1B) dopamine receptor) | Ki (D(4) dopamine receptor) | AUC (Rattus norvegicus) | Cmax [1] | Tmax [2] |
| --- | --- | --- | --- | --- | --- | --- | --- |
| CN1CCc2cc(Cl)c(O)cc2[C@H]2c3cccc(-c4cccc(F)c4)c3CC[C@@H]21 | 0.4 nM | 223 nM | – | – | – | – | – |
| CN1CCc2cc(Cl)c(O)cc2[C@H]2c3cccc(-c4cccc(C#N)c4)c3CC[C@@H]21 | 0.6 nM | 584 nM | 3.4 nM | 10000 nM | – | – | – |
| CN1CCc2cc(Cl)c(O)cc2[C@H]2c3cccc(C(=O)O)c3CC[C@@H]21 | 38 nM | 420 nM | – | – | – | – | – |
| CN1CCc2cc(Cl)c(O)cc2[C@H]2c3cccc(N4CCCC4=O)c3CC[C@@H]21 | 3.1 nM | 1370 nM | 26.9 nM | 10000 nM | – | – | – |
| CN1CCc2cc(Cl)c(O)cc2[C@H]2c3cccc(CO)c3CC[C@@H]21 | 2 nM | 1650 nM | 7.4 nM | 6280 nM | – | – | – |
| CO/N=C/c1cccc2c1CC[C@H]1[C@H]2c2cc(O)c(Cl)cc2CCN1C | 4.4 nM | 483 nM | 22 nM | 7510 nM | – | – | – |
| COc1ccc(-c2cccc3c2CC[C@H]2[C@H]3c3cc(O)c(Cl)cc3CCN2C)cc1 | 0.7 nM | 550 nM | 6.2 nM | 10000 nM | 76 µg·h/mL | 18 ng/mL | 2 h |
| CN1CCc2cc(Cl)c(O)cc2[C@H]2c3cccc(-c4ccc(CO)cc4)c3CC[C@@H]21 | 0.7 nM | 89 nM | – | – | – | – | – |
| CN1CCc2cc(Cl)c(O)cc2[C@H]2c3cccc(O)c3CC[C@@H]21 | – | 440 nM | 1.4 nM | 3990 nM | – | – | – |
| CN1CCc2cc(Cl)c(O)cc2[C@H]2c3cccc(-c4cccc(OC(F)(F)F)c4)c3CC[C@H]21 | 2.3 nM | 1610 nM | – | – | – | – | – |
| CN1CCc2cc(Cl)c(O)cc2[C@H]2c3cccc(/C=N/O)c3CC[C@@H]21 | 1.6 nM | 882 nM | 3.3 nM | 4370 nM | – | – | – |
| CN1CCc2cc(Cl)c(O)cc2[C@H]2c3cccc(-c4ccncc4)c3CC[C@@H]21 | – | 756 nM | 10.5 nM | 5060 nM | 75 µg·h/mL | 43 ng/mL | 0.5 h |
| CN1CCc2cc(Cl)c(O)cc2[C@H]2c3ccccc3CC[C@@H]21 [ECOPIPAM] | – | – | 2 nM | 5520 nM | 156 µg·h/mL | – | – |

Further compounds by falling Ki (D(2) dopamine receptor), results first:

| Ki (D(1A) dopamine receptor) | Ki (D(2) dopamine receptor) | Ki (D(1B) dopamine receptor) | Ki (D(4) dopamine receptor) | AUC (Rattus norvegicus) | Cmax [1] | Tmax [2] | SMILES |
| --- | --- | --- | --- | --- | --- | --- | --- |
| 3 nM | 1690 nM | 7.5 nM | 10000 nM | – | – | – | CN1CCc2cc(Cl)c(O)cc2[C@H]2c3cccc(Br)c3CC[C@@H]21 |
| 2.6 nM | 1370 nM | 3.3 nM | 5970 nM | – | – | – | CN1CCc2cc(Cl)c(O)cc2[C@H]2c3cccc(C=O)c3CC[C@@H]21 |
| 2.8 nM | 1330 nM | 89 nM | 10000 nM | – | – | – | CN1CCc2cc(Cl)c(O)cc2[C@H]2c3cccc(C#N)c3CC[C@@H]21 |
| 2.3 nM | 923 nM | 3.7 nM | 4830 nM | – | – | – | COC(=O)c1cccc2c1CC[C@H]1[C@H]2c2cc(O)c(Cl)cc2CCN1C |
| 0.6 nM | 618 nM | 4.7 nM | 10000 nM | – | – | – | CN1CCc2cc(Cl)c(O)cc2[C@H]2c3cccc(-c4cccc([N+](=O)[O-])c4)c3CC[C@@H]21 |
| 0.9 nM | 312 nM | – | – | – | – | – | CN1CCc2cc(Cl)c(O)cc2[C@H]2c3cccc(-c4cc(F)cc(F)c4)c3CC[C@@H]21 |
| 1.8 nM | 217 nM | 10 nM | 5890 nM | – | – | – | CCO/N=C/c1cccc2c1CC[C@H]1[C@H]2c2cc(O)c(Cl)cc2CCN1C |
| 1 nM | 124 nM | 2.1 nM | 10000 nM | – | – | – | CN1CCc2cc(Cl)c(O)cc2[C@H]2c3cccc(/C=N/Oc4ccccc4)c3CC[C@@H]21 |
| – | 93 nM | 1.9 nM | 10000 nM | 353 µg·h/mL | 90 ng/mL | 2 h | CN1CCc2cc(Cl)c(O)cc2[C@H]2c3cccc(-c4cccs4)c3CC[C@@H]21 |
| – | 79 nM | – | – | – | – | – | CN1CCc2cc(Cl)c(O)cc2[C@H]2c3cccc(-c4ccccc4)c3CC[C@@H]21 |
| 0.2 nM | 69 nM | 2.5 nM | 8340 nM | – | – | – | CN1CCc2cc(Cl)c(O)cc2[C@H]2c3cccc(/C=N/OCc4ccccc4)c3CC[C@@H]21 |
| 0.6 nM | 51 nM | – | – | – | – | – | CN1CCc2cc(Cl)c(O)cc2[C@H]2c3cccc(-c4ccc5[nH]ccc5c4)c3CC[C@@H]21 |
| 0.7 nM | 12 nM | – | – | – | – | – | CN(C)c1ccc(-c2cccc3c2CC[C@H]2[C@H]3c3cc(O)c(Cl)cc3CCN2C)cc1 |

— ChEMBL document CHEMBL1156846, “Remote functionalization of SCH 39166: discovery of potent and selective benzazepine dopamine D1 receptor antagonists” (Bioorg Med Chem Lett, 2010)
